Screening data (PubChem BioAssay)
A selection: hits, their analogues and other compounds. The true share with any hit is near 2.7%.
PAFAH1B2 inh: blocks human PAF acetylhydrolase 1b catalytic subunit 2 | P68402 | recombinant PAFAH1B2, FP-rhodamine activity probe, fluorescence polarization | inhibition, % at 3.39 µM | hit rate 1.2% among 340,000;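 active = inhibition above the mean of all tested compounds plus 3 SD, cut at about 24% in these data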;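 also: 0% = enzyme with DMSO and 100% = wells lacking PAFAH1B2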
pPAFAH FP inh: pPAFAH (human) enzyme inhibition; Q13093; recombinant pPAFAH, FP-rhodamine probe fluorescence polarization; inhibition, % at 3.39 µM; hit rate 1.5% among 330,000; AID 463082;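 active = inhibition above the mean inhibition across the screen plus 3 SD, cut at about 25% in these data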;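 also: inhibitors block binding of the rhodamine activity-based probe so polarization drops; 0% = enzyme with DMSO and 100% = wells lacking pPAFAH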
Target sequence (Q13093 whole entry, looked up): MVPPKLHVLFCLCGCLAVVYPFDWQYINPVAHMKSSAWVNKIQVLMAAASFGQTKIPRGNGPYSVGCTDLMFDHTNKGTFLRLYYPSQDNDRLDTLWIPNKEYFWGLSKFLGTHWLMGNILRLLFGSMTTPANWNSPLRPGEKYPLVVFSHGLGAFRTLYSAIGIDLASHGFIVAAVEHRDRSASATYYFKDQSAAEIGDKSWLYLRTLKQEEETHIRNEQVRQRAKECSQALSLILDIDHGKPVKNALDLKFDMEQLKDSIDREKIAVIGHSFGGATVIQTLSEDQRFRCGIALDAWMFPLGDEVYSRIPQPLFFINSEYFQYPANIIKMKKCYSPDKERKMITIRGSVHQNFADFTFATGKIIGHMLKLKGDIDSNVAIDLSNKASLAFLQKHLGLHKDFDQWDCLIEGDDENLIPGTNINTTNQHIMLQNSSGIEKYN
PAFAH1B3 FP inh: PAFAH1B3 (human) inhibition; recombinant PAFAH1B3, FP-rhodamine probe, fluorescence polarization; inhibition, % at 3.39 µM; hit rate 0.28% among 340,000;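 active = inhibition above the screen-wide average of all tested compounds plus 3 SD, cut at about 25% in these data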;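 also: 0% = enzyme with DMSO only and 100% = wells lacking PAFAH1B3 protein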
PAFAH2 inh: inhibitors of human PAFAH2 | hit rate 0.99% among 340,000 | recombinant PAFAH2, FP-rhodamine activity probe, fluorescence polarization | AID 492956 | inhibition, % at 3.39 µM | Q99487;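 active = inhibition above the mean over all tested compounds plus 3 SD, cut at about 30% in these data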;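 also: inhibitors block probe labeling of enzyme so polarization drops; 0% = enzyme with DMSO and 100% = wells lacking PAFAH2 protein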
RBBP9 inh: human RBBP9 hydrolase inhibition; O75884; recombinant RBBP9, FP-Rh probe fluorescence polarization; inhibition, % at 7.94 µM; hit rate 0.2% among 220,000;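 active = inhibition above the campaign mean of all tested compounds plus 3 SD, cut at about 14% in these data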;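 also: plate controls were DMSO wells with RBBP9 for no effect and wells lacking RBBP9 protein for full effect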
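Measured by – fluorescence polarization · Test system – RBBP9 protein · Input – 2.5 µM RBBP9 dispensing solution, before mixing · Measure – percent inhibition from mP, scaled between DMSO and no-protein wells · Benchmarks – DMSO-treated enzyme wells and wells lacking RBBP9 · Times – preincubation 30 min plus labeling 45 min at 25 °C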
The depositor's hits bear a star; . = no result given; ! = a repeat was not active.

SMILES	PAFAH1B2 inh	pPAFAH FP inh	PAFAH1B3 FP inh	PAFAH2 inh	RBBP9 inh
Cc1cccc(-n2c(SCc3cc(=O)n4ccsc4n3)nc3ccccc32)c1	-13	26*	-6	-14	-2
O=C(c1cncc(Br)c1)N1CCN(S(=O)(=O)c2ccc(Cl)cc2)CC1	25*	3	12	7	.
NC(=O)c1nsc(C(=O)N(c2ccccc2)C(C(=O)NC2CCCC2)c2cccs2)c1N (stereo unspecified)	0	-1	-2	15	.
Cc1cc(NCCCn2ccnc2)n2nc(C)c(-c3ccc(Cl)cc3)c2n1	0	25*	5	4	6
C[C@H]1COC(=O)[C@@H](Cc2ccc(F)cc2)C/C=C\C[C@@H](CC(=O)N[C@@H](CO)Cc2ccccc2)C(=O)N1	25*	2	4	3	.
CC(=O)NCC(=O)N(c1ccccc1)C1(C(=O)NC2CCCCC2)CCCCC1	28*	5	4	-3	-1
O=C(NCc1cccnc1)c1cc(Sc2cccc(Cl)c2)nc2ccccc12	2	33*	-4	10	-7
COc1cccc(CN2CCN(C3CCOCC3)CC2CCO)c1 (stereo unspecified)	6	6	-2	-3	-9
COc1ccc(NS(=O)(=O)c2cccc(C(=O)NNC(=O)CNC(=O)c3cccc(C)c3)c2)cc1	0	34*	7	-6	.
O=C(OCC(=O)N1CCOCC1)c1ccc2[nH]c3c(c2c1)CCCC3	-2	-1	5	2	-2
COC(=O)C(NC(=O)c1ccccc1Cl)(Nc1ncc(S(=O)(=O)c2ccc([N+](=O)[O-])cc2)s1)C(F)(F)F (stereo unspecified)	26*	2	6	2	1
COc1ccc(C=NNc2ccc([N+](=O)[O-])cc2S(=O)(=O)Nc2ccccc2C(=O)O)cc1OC	1	33*	14	11	.
CN1CCN(S(=O)(=O)c2ccc(Cl)cc2)CC1	25*!	-9	11	-1	.
NC(=O)C1=NOC(CNc2ncc(C(F)(F)F)cc2Cl)C1 (stereo unspecified)	3	-4	7	-2	-2
O=c1c2c3c(sc2nc2n1N=C(c1cccs1)CS2)CCCC3	-6	-10	9	5	-7
CCOC(=O)c1c(NC(=O)C(C)Sc2cccc[n+]2[O-])sc2c1CCN(Cc1ccccc1)C2 (stereo unspecified)	-2	33*	7	-16	-5
O=C(CN(Cc1ccco1)Cc1cccs1)N1CCN(S(=O)(=O)c2cccc(F)c2)CC1	26*	3	4	0	.
CC1Nc2ccccc2C(=O)N1NS(C)(=O)=O (stereo unspecified)	3	28*	5	21	-5
COc1ccc(CNC(=O)CN2C(=O)NC(C)(c3cccc4ccccc34)C2=O)cc1OC (stereo unspecified)	5	8	6	-1	.
O=C(Nc1ccc(N2CCOCC2)cc1N1CCOCC1)c1ccc([N+](=O)[O-])cc1Cl	1	-6	13	-5	.
O=C1OC[C@H]2CCCN2C(=O)[C@@H](CC(=O)N(CCO)Cc2ccccc2)C/C=C\C[C@H]1Cc1ccc(F)cc1	17	3	6	11	.
COc1cc(/C=C/C(=O)OCC(=O)Nc2ccc(S(N)(=O)=O)cc2)ccc1O	-1	4	3	-3	-6
Cc1ccc(C)c(SCC(=O)NC(=O)NCc2ccccc2)c1	5	3	7	10	-7
COCCCNC(=O)c1ccc(CS(=O)(=O)c2ccc(OC)cc2)o1	2	-4	2	-9	2
CSc1nsc(SCC(=O)Nc2ccccc2C(N)=O)n1	1	5	-1	9	.
SMILES	PAFAH1B2 inh	pPAFAH FP inh	PAFAH1B3 FP inh	PAFAH2 inh	RBBP9 inh
CC(Sc1ccc(Br)cc1)C(N)=O (stereo unspecified)	37*	5	4	6	-1
O=C(O)c1cccc(O)c1O	-2	1	4	2	.
CC(C)(C)NC(=O)NCc1cccnc1	7	1	2	-3	10
Cc1ccccc1C(=O)NCC(=O)NNC(=O)c1cccc(Cl)c1	5	1	5	11	.
O=C(COc1ccc(Cl)cc1)N1CCN(S(=O)(=O)c2ccccc2)CC1	2	3	2	12	-3
CCOc1ccc(NS(=O)(=O)c2ccc(C(=O)N3CCC3)cc2)cc1	1	46*	5	-5	.
CCOc1ccc(CCNC(=O)COC(=O)COc2ccc(Cl)cc2)cc1OCC	4	26*	7	-4	.
c1ccc(-c2csc(NC3CCCCC3)n2)cc1	3	4	-4	0	.
COc1ccc(S(=O)(=O)Nc2ccccc2C(=O)NC(C)C)cc1OC	2	0	-1	0	-10
CCN(CC)S(=O)(=O)c1ccc(N/N=C/c2ccccc2OCC(=O)O)c([N+](=O)[O-])c1	9	30*	3	9	-6
O=C(NCCCO)C(=O)NCCc1ccc(Cl)cc1	28*	2	6	1	-1
CC(NC(=O)c1cccc(S(=O)(=O)N2CCc3ccccc32)c1)c1ccco1 (stereo unspecified)	1	-2	-2	-6	.
COC(=O)c1ccc(CNC(=O)COC(=O)CCC2CCCC2)cc1	1	25*	-5	-1	-2
NC(=O)Cc1ccc(C(=O)CSc2nnc(-c3ccncc3)n2C2CC2)s1	6	33*	3	19	.
O=C(COC(=O)/C=C/c1ccc([N+](=O)[O-])cc1)NC(=O)NC1CCCCC1	3	6	-2	4	.
C=CCOC(=O)C1C(=O)CC(C)(O)C(C(=O)OCC=C)C1c1ccc(N(C)C)cc1 (stereo unspecified)	2	-1	-3	0	-4
Cc1cccc(NS(=O)(=O)c2cc3c(cc2C)n(C)c(=O)c(=O)n3C)c1	-2	5	-5	-6	.
Cc1ccc(NC(=O)CSc2nnc(-c3ccncc3)n2N)cc1C	4	2	4	-3	-8
COc1cc(/C=C/C(=O)OCC(=O)N2CC(=O)Nc3ccccc32)ccc1O	5	-5	6	3	6
O=C1NC(c2cccc(Br)c2)=N/C1=C\c1ccco1	-2	31*	-2	7	3
O=C(N/N=C/c1ccc([N+](=O)[O-])o1)c1sc2ccccc2c1Cl	13	31*	12	6	2
CC(NC(=O)COC(=O)c1ccc(OCC2CCCO2)cc1)c1ccccc1Cl (stereo unspecified)	1	25*	-1	88*	.
N#CCC(=O)Nc1ccc(C(=O)NCCC(c2ccccc2)c2ccccc2)cc1	-7	34*	-9	-13	.
COc1ccc(NS(=O)(=O)c2cccc(C(=O)N3CCN(c4ccccc4O)CC3)c2)cc1	1	27*	6	7	.
